From ChEMBL document CHEMBL4513216, “Probing the Open Global Health Chemical Diversity Library for Multistage-Active Starting Points for Next-Generation Antimalarials” (ACS Infect Dis, 2020)

Assay: Toxicity liver stage against HepG2, at 10uM
Assay type: cell-based
Design: test concentration 10 uM, cell line HepG2-A16-CD81EGFP
Conditions: human, HepG2-A16-CD81EGFP cells; read-out: INHIBITION
Summary of the method: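 Uninfected HepG2-A16-CD81EGFP cells, 3 × 10^3 per well, 1536-well, plated on prespotted compound at 10 μM final, parasite-free screening media added to match infected plates; puromycin 10 μM positive, DMSO 0.5% negative; run in parallel with 48 h PbLuc assay at 37 °C, 5% CO2; viability by CellTiter-Glo luminescence, normalized to controls.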

SMILES | cytotoxicity at 10 µM [%]
COc1ccc(C(=O)NCc2ccc(C(=O)O)o2)cc1 | -0.806
Cc1ccc(NCc2ccccc2C#N)cc1-n1cnnn1 | 4.25
CN1CCC(NC(=O)c2cc(C3CCCCC3)nc3ccccc23)CC1 | -1.25
O=C(CCC(=O)N1CCC(c2noc3cc(F)ccc23)CC1)NC1CC1 | 5.09
Cc1ccccc1NC(=O)NCCn1nc(C(F)(F)F)n(C)c1=O | -1.68
CCOCc1cnc2n1CCN(C(=O)Cc1ccco1)C2C (configuration not stated) | 3.53
Cc1cnc(N2CCC3(CC2)CC(NC(=O)N(C)C)CO3)nc1 (configuration not stated) | 6.31
Cc1nnc([C@H]2CC[C@@H]3[C@@H](CCN3CC3CCOCC3)O2)o1 | 10.1
O=C(c1ccsc1)N1C[C@H](N2CCOCC2)[C@@H]2OCCC[C@@H]21 | 8.28
CN(C)C(=O)CN1C[C@@H]2OCCN(c3ncc(F)cn3)[C@@H]2C1 | -0.756
COCc1n[nH]/c(=N\C(=O)c2c3c(nc4onc(C)c24)CCC3)s1 | -4.41
CCCC(=O)N1CCC(Nc2nc(O)cc(-c3ccsc3)n2)CC1 | 5.46
Cc1cn([C@H]2CCNC[C@]2(C)O)c(=O)[nH]c1=O | -6.22
Cc1cc(-c2ccc(=O)n(CCNC(=O)C3CCC3)n2)c(C)o1 | -2.32
Cc1cc(C)n(CCNCc2cc(-c3ccc(F)cc3)c[nH]c2=O)n1 | -5.24
Cn1nccc1-c1cncc(C2CCCN(S(C)(=O)=O)C2)n1 (configuration not stated) | 6.62
CCc1cccc2cc(CN)c(=O)[nH]c12 | 3.54
Cc1cccc(NC(=O)c2cnc(C3CCCNC3)cn2)n1 (configuration not stated) | 3.04
CC(=O)Nc1cc(CCC2CCN(C(=O)c3ccccn3)CC2)ccn1 | -0.331
COc1ccc(C(C)NCc2cccs2)cc1Cn1cccn1 (configuration not stated) | 10.2
CCOCC(O)CNc1cncc(Br)c1 (configuration not stated) | 4.21
Cc1ncc(CNC(=O)NCc2c(F)cccc2OC(F)F)s1 | -4.27

SMILES | cytotoxicity at 10 µM [%]
CCOCCN1CCN(CC2(O)CCCCC2)CC1 | 1.34
Cn1c(CS(=O)(=O)c2ccc(Cl)cc2)cc(=O)n(C)c1=O | 7.5
COc1ccc(OCCN(C)CCCn2cnc3c(N)ncnc32)cc1 | 1.12
CC(C)Cc1cc(C(=O)N2CCCN(c3ncccn3)CC2)[nH]n1 | 4.57
O=C(CCn1cncn1)NCCOc1cccc(Cl)c1 | 1.58
Cc1ccccc1Cc1nc(CSc2nnc(N)n2C)no1 | 5.26
CCc1nc(Cn2c(=O)c3c(C(F)(F)F)cc(C)nc3n2C)no1 | 2.58
CNC(=O)NCC(=O)N1CCCC1Cc1cccc(F)c1 (configuration not stated) | -2.59
CC(NC(=O)c1cc(N2CCNC2=O)ccc1F)c1ccc(F)cc1 (configuration not stated) | 5.89
COc1ccc(CC(=O)N2CCC(c3nnc4n3CCC4)CC2)cc1F | -1.65
CCN(C)CCNC(=O)Cc1nc(-c2ccco2)oc1C | -12.5
CC(C(=O)NCc1ccnc(OC2CCCC2)c1)n1cncn1 (configuration not stated) | 10.4
CC(C)CC(=O)N1CCN(Cc2csc(-c3ncccn3)n2)CC1 | 8.61
Cc1cccnc1NC(=O)CNC(=O)c1ccccc1Cl | -3.36
Cc1ccc(CN(C(=O)NCC(c2cccs2)N(C)C)C2CC2)o1 (configuration not stated) | -4.24
CC(C)(C)C(O)CN1CCN(C(=O)COCC2CC2)CC1 (configuration not stated) | 5.54
Cc1ccc(CNC(=O)CNCC2CCN(CCO)CC2)s1 | 6.89
Cc1cc(N2CCc3cnc(C)nc3C2)n2nc(C(F)(F)F)nc2n1 | 0.769
Cn1cnnc1CCNC(=O)c1cnn(Cc2ccccc2)c1 | -0.722
COc1c(NC(=O)N(C)CCOc2ccc(F)cc2)c(C)nn1C | 1.4
FC(F)(F)c1nnc2n1CCN(c1nc(C3CC3)ns1)C2 | 8.21
CN(CCS(=O)(=O)c1cc(Cl)ccc1Cl)CC(N)=O | 4.65

SMILES | cytotoxicity at 10 µM [%]
Cc1nccn1-c1ncccc1CNC(=O)c1ccc(O)nc1 | -7.55
CC(C)C(C)(C#N)NC(=O)Cn1cc(Cl)cn1 (configuration not stated) | 1.18
CCNC(=O)N1CCc2ccc(NC(=O)NCC3CC3)cc21 | 3.53
O=C(NC1CCN(CC2CC2)C1)c1ccc(C(=O)c2cc[nH]c2)cc1 (configuration not stated) | -6.14
Cc1ccc2[nH]c(C(=O)N3CCC4(CC3)C(=O)NCCN4C)nc2c1 | 1.43
O=C1CC(NS(=O)(=O)N2CCOCC2)CN1CCc1ccccc1 (configuration not stated) | 14.4
CCn1c(CN(C)C)nnc1C1CCN(Cc2ccc(C)s2)CC1 | 7.01
Cc1ccc(-c2ccnc(N(C)CC3CCCN3C)n2)c(C)n1 (configuration not stated) | -9.66
COC(=O)[C@@H](NC(=O)c1coc(COc2cccc(F)c2)n1)C(C)C | -142
Cc1nn(C)c2nc(-c3ccccn3)nc(NC[C@@H]3CCCO3)c12 | 7.49
CCc1ccccc1OC1CN(C(=O)c2cccs2)C1 | 13.7
COCCCN(C(=O)c1ccc(-n2ccnc2)cc1)C1CCN(C)CC1 | -15.8
Cc1cc(=O)[nH]c(SC(C)C(=O)N2CCC(c3ncc[nH]3)CC2)n1 (configuration not stated) | -16.2
Nc1ccc(C(=O)N2CCCC(c3nccn3Cc3cscn3)C2)cn1 (configuration not stated) | -4.92
COc1ccc(/C=C/CN2CCN(c3ncccc3C(N)=O)CC2)cc1 | -8.88
CCC(CC)N(Cc1ccc2c(c1)OCO2)C(=O)c1ccc(=O)n(C)c1 | 9.06
COCC(=O)N1CC[C@]2(O)CCN(Cc3ccsc3)C[C@@H]2C1 | 0.196
COCCN1CC(=O)N2CC[C@@H](O)C[C@H]2C1=O | -8.03
CCn1ccnc1C1CCN(C(=O)C(O)c2ccc(OC)cc2)CC1 (configuration not stated) | 0.171
CNC(=O)C(C)CNC(=O)c1coc(COc2cccc(F)c2F)n1 (configuration not stated) | 5.21
CCc1c(C(=O)N2CC[C@H](N3CCOCC3)[C@H](CCCO)C2)csc1C | -141
Cc1c(C(=O)N2CCC3(CCCN(CC4CC4)C3=O)C2)ccn1C (configuration not stated) | -3.92

SMILES | cytotoxicity at 10 µM [%]
CN(CCc1noc(C2CC2)n1)C(=O)C1(N2CCCC2)CCCC1 | -146
COc1cccc(OCC2CCCN(C(=O)c3cc(C)n[nH]3)C2)c1 (configuration not stated) | -3.42
CSc1ccc2cc(CN(C)CCO)c(=O)[nH]c2c1 | 5.76
C[C@@H]1CN(C(=O)CCCN2CCCC2)CC[C@@]1(O)C1CCOCC1 | -0.422
O=S1(=O)C[C@@H]2[C@H](C1)N(Cc1ccc3ccccc3c1)CCN2CC1CC1 | 1.99
CCn1nc(C)c(NC(=O)CN2CC[C@H](CO)[C@@H](O)C2)c1C | 0.887
Cc1ccccc1C(=O)Nc1ccc(OC2CCN(C)CC2)cc1 | -1.57
O=C(NCCN1CCNC1=O)c1cc(-c2ccc(O)cc2)n[nH]1 | 6.27
CCn1ncnc1C(C)NC(=O)C1CCN(C(=O)COC)CC1 (configuration not stated) | 2.82
Cc1nc(N2CCN(C)CC2)ncc1C(=O)N1CC(C)(C)C(C)(O)C1 (configuration not stated) | 18.5
COc1ccc(OC)c(CNCc2ccnc(N3CCCCC3)c2)c1 | 0.25
CCn1ccnc1CN1CCN(CC(O)c2ccco2)CC1 (configuration not stated) | -4.57
CN(C)CC1CN(Cc2cccc(C(=O)N(C)C)c2)CCO1 (configuration not stated) | -0.729
Cc1c[nH]cc1C(=O)N1CCN(Cc2nc(C(C)C)no2)CC1 | -4.54
CC1CCCN(C(=O)c2cccc(CS(C)(=O)=O)c2)C1 (configuration not stated) | -1.42
Cc1nn(C)c(N(C)C)c1CNCc1cccc(OCCN(C)C)c1 | 1.38
CCn1ccnc1CN1CCN(C(C)C(=O)NC2CCCCC2)CC1 (configuration not stated) | -2.17
Cc1noc(C)c1CN1CCN(Cc2nccn2C)C(C)C1 (configuration not stated) | -5.38
CNS(=O)(=O)CCCN1CCCC1c1noc(C2CC2)n1 (configuration not stated) | -16.5
O=C(c1cccc(N2CCCC2=O)c1)N1CCCC(n2cncn2)C1 (configuration not stated) | -12
CCNC(=O)[C@@H]1CCCN1C1(C(=O)NC)CCCCC1 | 5.09
CNC(=O)N1CCC2(CC1)CNc1ccc(F)cc12 | 10.1

SMILES | cytotoxicity at 10 µM [%]
Cc1cc(Oc2ccc(NC(=O)C3CC3)cc2)cc(C2CCNCC2)n1 | -6.18
CCC1=N[C@@]2(CC[C@@H]3CN(Cc4ccccc4F)C[C@@H]32)C(=O)N1 | -1.22
O=C1COC2(CCN(Cc3cccs3)CC2)CN1c1cccnc1 | -125
CC(C)N1CC[C@@H]2[C@H](COCC3CC3)CN(C)C(=O)[C@@H]2CC1 | 6.8
Cc1noc(C)c1CN1C[C@H](OCC(=O)N(C)C)[C@H]2OCCC[C@H]21 | 8.34
Cc1cccc(CN2CC3C[C@]3(NC(=O)c3cccc(F)c3)C2)n1 (some centres not stated) | -151
CCOCC1c2c(ncn2C(C)C)CCN1C(C)C (configuration not stated) | 10.5
CCCS(=O)(=O)N1CCO[C@H]2[C@@H](Oc3cccnc3)CC[C@@H]21 | -3.15
CCC(=O)Nc1ccc2c(c1)C1(CCOCC1)CN2CCF | -87.4
CNC(=O)[C@H]1C[C@@H]2CN(C(=O)c3cccnc3)C[C@@H]2N1S(C)(=O)=O | -4.12
c1cc2c(cc1CN1CC[C@H]3CO[C@H](CN4CCCC4)[C@H]3C1)OCO2 | 0.355
CCOCC1CN(Cc2ccco2)Cc2nccn2C1 (configuration not stated) | -142
O=C1[C@H]2CN(C3CCOC3)C[C@H]2CN1c1ccccc1 (some centres not stated) | 7.16
O=C(c1cnccn1)N1C[C@@H]2C[C@@H](c3nc(C4CC4)cs3)O[C@@H]2C1 | -118
O=C([C@H]1CCCO1)N1CCCC2(CCN(Cc3ccncc3)C2=O)C1 (some centres not stated) | 11.9
CN(C)C(=O)CN1CCOCC2(C1)CN(c1ncc(F)cn1)CCO2 (configuration not stated) | -6.69
Cn1cnc(S(=O)(=O)N2C[C@H]3CC[C@@H](C2)N(Cc2cscn2)C3=O)c1 | -20.2
O=C(CSc1ccccc1)N1C[C@@H]2CC[C@H]1CN(Cc1ccncc1)C2 | -0.143
Oc1cccc(CN2C[C@@H]3CC[C@H]2CN(Cc2cccnc2)C3)c1 | -121
